PLAP activator: activates human placental alkaline phosphatase. activation fold at 20 µM. AID 696. purified PLAP enzyme, luminescent substrate read-out; active compounds read high. 96,000 tested, 1.2% active. P05187; in the data active means activation fold above about 2
PLK1 kinase inh: inhibitors of human PLK1 kinase | P53350 | recombinant PLK1 kinase, TR-FRET peptide phosphorylation | inhibition, % at 10 µM | 97,000 tested, 0.53% active | AID 619;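 active means inhibition of 50% or more in the single-concentration screen; inactive means inhibition below 50%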;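 further: 0% = DMSO max control and 100% = H-89 dihydrochloride min control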
Target sequence (P53350 whole entry, looked up): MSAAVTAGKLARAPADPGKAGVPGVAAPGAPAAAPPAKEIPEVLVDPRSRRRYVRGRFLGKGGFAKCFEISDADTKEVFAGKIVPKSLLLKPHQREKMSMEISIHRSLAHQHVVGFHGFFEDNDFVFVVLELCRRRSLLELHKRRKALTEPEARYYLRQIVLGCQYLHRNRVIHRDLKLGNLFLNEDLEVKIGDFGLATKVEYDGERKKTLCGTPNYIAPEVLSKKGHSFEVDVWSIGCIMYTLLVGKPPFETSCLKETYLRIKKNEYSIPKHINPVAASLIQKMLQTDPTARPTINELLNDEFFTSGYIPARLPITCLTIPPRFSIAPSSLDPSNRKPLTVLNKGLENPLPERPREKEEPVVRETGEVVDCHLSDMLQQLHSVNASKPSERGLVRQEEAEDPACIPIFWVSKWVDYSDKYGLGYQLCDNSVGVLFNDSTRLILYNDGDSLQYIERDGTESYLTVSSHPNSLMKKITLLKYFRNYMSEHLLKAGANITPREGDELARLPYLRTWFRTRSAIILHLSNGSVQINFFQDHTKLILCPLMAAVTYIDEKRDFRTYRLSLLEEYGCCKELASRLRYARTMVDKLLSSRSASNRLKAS
PTPN22 inh 2: inhibitors of human LYP (PTPN22) phosphatase. AID 640. recombinant LYP catalytic domain, DiFMUP fluorescence. 96,000 tested, 0.21% active. inhibition, % at 2 µM;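 active means inhibition at 2 µM at or above a set limit, the screen mean plus 3 SD, cut at about 24% in these data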;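 further: 0% = DMSO with enzyme and 100% = enzyme fully blocked by orthovanadate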
Rev-RRE block: HIV Rev-RRE protein-RNA interaction inhibition; inhibition, % at 8 µM; 97,000 tested, 0.79% active; P05866; Rev peptide-RRE RNA binding, FRET;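 active means inhibition above the screen-wide mean plus 3 SD, cut at about 35% in these data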;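 further: 0% = median DMSO wells and 100% = median Neomycin B control wells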
Target sequence (P05866 whole entry, looked up): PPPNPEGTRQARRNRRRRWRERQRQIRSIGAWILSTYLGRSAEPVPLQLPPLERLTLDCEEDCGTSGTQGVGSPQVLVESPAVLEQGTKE
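Assay system: labelled RRE RNA duplex and labelled Rev peptide / Medium: HEPES pH 7.5 salt buffer with EDTA / Reagent: labelled Rev peptide / Schedule: 5 + 15 min at 25 °C / Signal: FRET, excitation 480 nm, emission 540 nm donor and 671 nm acceptor / Benchmarks: DMSO and neomycin B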
PTPN22 act: increases human PTPN22 phosphatase activity; Q9Y2R2; recombinant LYP, DiFMUP fluorescence; 0 = plate median, 100 = signal doubled; activation, % at 2 µM; 96,000 tested, 0.11% active;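 active means activation at 2 µM above a set limit, the mean plus 5 SD, cut at about 37% in these data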
Plk1 PBD FP: Plk1 (human) PBD binding inhibition | 97,000 tested, 0.13% active | P53350 | Plk1 PBD phosphopeptide binding, fluorescence polarization | inhibition, %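 (tested at about 20 µM)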; in the data active means inhibition above about 34%, passing the limit was not always enough
Redox H2O2 DR: generates H2O2 by redox cycling, flagging false Plk1 PBD hits | shares compounds with Plk1 PBD FP | redox cycling H2O2 generation, DTT, counter-screen | AID 876 | 120 tested, under 10 active | EC50, µM
LYP act confirm: confirmation of human LYP phosphatase activators | Recombinant LYP, DIFMUP fluorescence, activation; zero set by plate's median compound well | AID 1031 | 100 tested, under 10 active | activation, % at 2 µM | shares compounds with PTPN22 act
An asterisk follows results filed as active; · = not tested or not shown. Only some compounds are listed: those with a hit (about 2.7% of all), similar ones and a draw of the others. Unless noted, how the calls were made is not given here.

SMILES | PLAP activator | PLK1 kinase inh | PTPN22 inh 2 | Rev-RRE block | PTPN22 act | Plk1 PBD FP | Redox H2O2 DR | others
CCn1c(SCC(N)=O)nnc1-c1ccc(S(=O)(=O)N2CCN(C)CC2)cc1 | 0.9 | -11 | -6 | 3 | 2 | 44* | >50
O=C(COc1ccccc1)Nc1ccc(S(=O)(=O)N2CCOCC2)cc1 | 0.7 | -6 | -6 | 7 | 4 | 40* | >50
O=c1c2c(nc3cc(-c4cccc(Cl)c4)[nH]n13)CCC2 | 0.9 | -9 | -37 | 3 | 43* | 1 | · | LYP act confirm=-5
Cc1ccc(CNc2ccc(N3CCOCC3)cc2)s1 | 0.8 | -3 | 0 | 2 | -1 | -2 | ·
CC(C(=O)NC1CCCC1)N(Cc1ccc2c(c1)OCO2)C(=O)c1snc(C(N)=O)c1N (stereo not given) | 0.8 | -6 | -44 | 8 | 42* | -18 | · | LYP act confirm=0
COC(=O)CNC(=O)C12CC3(C)CC(C)(CC(C)(C3)C1)C2 | 1.1 | -9 | 0 | -4 | -4 | 33* | >50
Cc1ccc(O)c(-c2cc(-c3ccccc3C)[nH]n2)c1 | 1.6 | -2 | -8 | 13 | 7 | -9 | ·
COc1ccc(CN(C(=O)c2oc3ccccc3c2C)C2CCS(=O)(=O)C2)cc1 (stereo not given) | 1.6 | 0 | 1 | 3 | 3 | 0 | ·
CCn1c(=O)cc(SCC(=O)Nc2ccc3c(c2)OCO3)c2ccccc21 | 1 | -7 | 18 | 4 | -14 | 17 | ·
Cc1cc(N2CCOCC2)nc2ccc(NC(=O)CCC(=O)N3CCCCC3)cc12 | 1.3 | -2 | -42 | 3 | 38* | -10 | · | LYP act confirm=-1
CCNC(=O)NC(=O)C(C)OC(=O)c1cccnc1SC (stereo not given) | · | -3 | 10 | 0 | -12 | 51* | >50
CCCOc1ccccc1NC(=O)c1ccc(N)cc1 | 0.7 | -8 | 3 | 8 | 0 | -6 | ·
CCNC(=O)CCCOc1ccc(Cl)cc1Cl | 1.2 | -16 | -4 | -1 | 1 | -26 | ·
COc1cccc(/C=N/Nc2ncnc(N)c2[N+](=O)[O-])c1OC | 1.4 | -10 | 9 | 8 | -7 | 6 | ·
O=C(CCCC(=O)N(CC(=O)NC1CCCC1)Cc1ccc(F)cc1)Nc1ccccn1 | 1.7 | -4 | -41 | 2 | 38* | 5 | · | LYP act confirm=-4
CN(C)c1nc(SCCOC(=O)COc2ccc(Cl)cc2Cl)nc(N(C)C)n1 | 1.1 | -6 | 7 | 11 | -7 | 25 | ·
COc1ccc(NC(=O)Nc2cccc(C)n2)cc1 | 1 | · | · | · | · | · | ·
CCC(Sc1nc2n[nH]c(C)c2c(=N)n1-c1cccc(Cl)c1)C(=O)NCCOC (stereo not given) | 2.1* | 6 | 6 | 2 | -8 | 43* | >50
O=C(O)C1CCCCC1C(=O)Nc1ccc2c(c1)OCCO2 (stereo not given) | 1.1 | -8 | 3 | 0 | -5 | 52* | >50
O=C(OCCN=C1NS(=O)(=O)c2ccccc21)c1cccnc1 | 1 | -9 | 2 | 1 | -2 | 10 | ·
COC(=O)C1=C(C)NC(=O)CC1c1cc(Br)ccc1F (stereo not given) | 0.7 | -14 | -43 | -2 | 38* | 20 | · | LYP act confirm=-3
CC(=O)N(/N=C1\Sc2ccccc2C1=O)c1cccc(C)c1 | 1 | -11 | 8 | 8 | -6 | 77* | >50
COC(=O)c1ccc(NC(=O)c2ccccc2NS(C)(=O)=O)cc1 | 1.1 | -11 | -3 | 0 | -1 | 18 | ·
O=C(CSc1ncnc2nc[nH]c12)c1ccc2ccccc2c1 | · | 1 | -12 | 5 | 13 | -9 | ·
O=C(NC(NC(=S)Nc1ccc(Cl)cc1Cl)C(Cl)(Cl)Cl)c1cccc([N+](=O)[O-])c1 (stereo not given) | 1.2 | -2 | 1 | 5 | 3 | 56* | >50
SMILES | PLAP activator | PLK1 kinase inh | PTPN22 inh 2 | Rev-RRE block | PTPN22 act | Plk1 PBD FP | Redox H2O2 DR | others
Cn1c(=O)c2c(ncn2CCCc2ccccc2)n(C)c1=O | 1.1 | -11 | -3 | 4 | 0 | 51* | >50
CCCSc1nc(N2CCOCC2)c2c(c1C#N)CCCC2 | 1.1 | -14 | 2 | 14 | -3 | 51* | >50
O=C(/C=C/c1ccc(Cl)cc1)NCCN1CCOCC1 | 0.9 | 1 | -2 | 2 | 6 | 23 | ·
CCC(=O)Nc1ccc(F)c(Cl)c1 | 1.2 | -5 | 0 | 5 | 3 | -4 | ·
CCn1c(-c2ccc3ncccc3c2)n[nH]c1=S | 0.9 | -4 | -39 | 3 | 42* | 2 | · | LYP act confirm=3
COc1ccc(-n2cnc3cc(NCc4ccccn4)ccc32)cc1 | 1 | -11 | -38 | -1 | 42* | 0 | · | LYP act confirm=-4
O=C1C2C3c4ccccc4C(c4ccccc43)C2C(=O)N1Cc1cccnc1 (stereo not given) | 0.9 | -19 | 0 | -3 | -2 | -9 | ·
CN(C)CCNc1ncnc2c1sc1nc(N3CCOCC3)c3c(c12)CC(C)(C)SC3 | 1.3 | -9 | -54 | 8 | 49* | -20 | · | LYP act confirm=7
COc1ccc2c(c1OC)C(=O)OC2CC(=O)O (stereo not given) | 1 | -10 | -8 | 9 | 8 | 40* | >50
COc1ccc(/C(C)=N/NC(=O)c2ccc(N(C)C)cc2)cc1 | 1 | -9 | -1 | 0 | 4 | 5 | ·
CC(=O)Nc1sc2c(c1C(N)=O)CCCC2 | 1 | -7 | -42 | 7 | 45* | 15 | · | LYP act confirm=10
O=C(Nc1ccc2c(c1)C(=O)N(CC1CCCO1)C2=O)c1ccc(Cl)c(Cl)c1 (stereo not given) | 1 | 0 | -33 | 17 | 37* | -2 | · | LYP act confirm=1
CCCNC(=O)Cn1cnc2sc(C(=O)N3CCN(CCC)CC3)c(C)c2c1=O | 1.2 | · | · | · | · | · | ·
CO/C=C/C#CC1(O)CCN(C)CC1 | 0.9 | -17 | 4 | 7 | -6 | -1 | ·
CCn1ccc(C(=O)Nc2ccc(N(C)C(C)=O)cc2)n1 | 1.1 | -4 | 4 | 4 | -4 | 52* | >50
CSc1nc(-c2ccccc2)nn1S(=O)(=O)c1ccccc1 | · | -14 | -14 | 1 | 8 | -1 | ·
CC(C)Nc1nnc(SCC(=O)c2c(N)n(Cc3ccccc3)c(=O)n(C)c2=O)s1 | 0.9 | 0 | 13 | 4 | -9 | 45* | >50
CC1CN(C2CC(C)(C)NC(C)(C)C2)CCC1=O (stereo not given) | 1 | 0 | 6 | 8 | -5 | 53* | >50
S=C(c1ccc(-c2cccc(Cl)c2)o1)N1CCOCC1 | 1 | · | · | · | · | · | ·
